# GPR7 antag = blocks human GPR7 receptor signaling | P48145 | GPR7-expressing cells, fluorescence antagonist assay | inhibition, % at 4.4 µM | actives 1.1% (n = 290,000) | AID 1861; in the data active = inhibition above about 16%, passing the limit was not always enough;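 also: cells stimulated with the agonist NPW; 0% = agonist with vehicle and 100% = vehicle without agonist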
# Target sequence (P48145 whole entry, looked up): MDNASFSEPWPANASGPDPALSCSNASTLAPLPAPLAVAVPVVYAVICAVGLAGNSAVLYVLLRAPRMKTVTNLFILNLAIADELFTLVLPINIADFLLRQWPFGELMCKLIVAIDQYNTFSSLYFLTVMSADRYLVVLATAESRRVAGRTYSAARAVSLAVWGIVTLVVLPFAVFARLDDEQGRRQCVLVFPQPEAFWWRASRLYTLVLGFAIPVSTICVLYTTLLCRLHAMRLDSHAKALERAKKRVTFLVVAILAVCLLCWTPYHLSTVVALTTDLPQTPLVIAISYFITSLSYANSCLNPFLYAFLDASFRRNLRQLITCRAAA
# OX1R antag-1 = human HCRTR1 antagonism. O43613. AID 434989. CHO/OX1R cells, Fluo-8 calcium fluorescence, orexin A. actives 0.43% (n = 330,000). inhibition, % at 5 µM;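 active = inhibition above its plate's threshold, mean inhibition of all tested compounds on the plate plus 3 SD, cut at about 37% in these data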;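 also: 0% = orexin A challenge wells and 100% = SB-334867-A antagonist wells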
# OX1R antag-2 = blocks the human orexin 1 receptor. O43613. OX1R-expressing cells, FRET antagonist read-out. inhibition, % at 6.6 µM. actives 1.8% (n = 330,000); in the data active = inhibition mostly above about 38%, no sharp cut-off; inactive = mostly below about 40%;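 also: 0% = agonist challenge alone and 100% = reference antagonist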
# GalR3 antagonist = human GalR3 antagonism; HEK293 GalR3-CNG cAMP membrane potential fluorescence; galR3 body fused to GalR1 C-terminus; O60755; actives 0.44% (n = 360,000); inhibition, % at 3 µM;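 active = inhibition above the screen-wide average plus 3 SD, cut at about 13% in these data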;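 also: forskolin and galanin both at EC90 stimulate the cells; cAMP rise reported by CNG channel membrane potential dye signal; 0% = forskolin plus galanin with DMSO and 100% = forskolin alone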
# Target sequence (O60755 1-299 limits assumed): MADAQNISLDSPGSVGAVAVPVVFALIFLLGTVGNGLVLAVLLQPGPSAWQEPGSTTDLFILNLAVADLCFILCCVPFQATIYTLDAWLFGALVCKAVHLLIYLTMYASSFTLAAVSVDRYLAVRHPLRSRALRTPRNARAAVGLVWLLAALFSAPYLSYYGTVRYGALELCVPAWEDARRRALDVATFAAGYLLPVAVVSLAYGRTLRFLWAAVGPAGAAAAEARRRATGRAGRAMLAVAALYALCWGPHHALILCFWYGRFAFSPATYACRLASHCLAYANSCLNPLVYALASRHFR
# CHO parental Ca = signal in parental CHO cells, OX1R antagonist counter-screen | parental CHO-K1, ATP-induced calcium, Fluo-8 fluorescence | inhibition, % at 5.6 µM | actives 0.63% (n = 330,000);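 active = inhibition above that plate's mean sample inhibition plus 3 SD, cut at about 26% in these data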;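 also: 0% = ATP-challenged DMSO wells and 100% = DMSO wells without ATP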
#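 Test system: untransfected parental CHO cell line. Compound: one dose, 5.6 µM nominal. Detection: intracellular calcium via Fluo-8 no-wash fluorescent dye. Measure: % inhibition. Benchmarks: ATP-challenged DMSO wells low, unchallenged DMSO wells high.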
# OX1R HTRF confirm = OX1R (human) antagonism, HTRF confirmed. actives 49% (n = 1,800). AID 492964. OX1R-expressing cells, HTRF antagonist assay. inhibition, % at 6.6 µM. shares compounds with OX1R antag-2; in the data active = inhibition above about 55%;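 also: CHO cells expressing OX1R stimulated with orexin A at about EC80; 0% = agonist challenge alone and 100% = reference antagonist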
# CHO-K1 HTRF = signal in parental CHO-K1 cells, OX1R antagonist counter-screen. shares compounds with OX1R antag-2. actives 48% (n = 1,800). AID 493232. HTRF counterscreen. inhibition, % at 6.6 µM; in the data active = inhibition above about 17%;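 also: 0% = agonist challenge with vehicle and 100% = vehicle alone without agonist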
# * = called active by the depositor; . = no result given; + = active, no number. An excerpt weighted towards active compounds, which were near 3.1% of everything screened.
SMILES,GPR7 antag,OX1R antag-1,OX1R antag-2,GalR3 antagonist,CHO parental Ca,OX1R HTRF confirm,CHO-K1 HTRF
O=C1c2ccc([N+](=O)[O-])cc2C(=O)N1c1ccc([N+](=O)[O-])cn1,.,2,95*,1,12,41,63*
CCN=C1NC(c2ccc(F)cc2)C(C(=O)OC)=C(C)N1Cc1ccccc1C(F)(F)F (stereo unspecified),.,.,.,-10,.,.,.
C=CCC1(CC=C)CCCN1C(=O)c1cc(COc2ccc(F)c(F)c2)on1,3,-6,13,-11,9,.,.
c1ccc2c(N3CCCCCC3)nc(-c3ccncc3)nc2c1,0,-20,88*,-1,-50,41,8
COC(=O)Nc1nn(-c2ccc(OC)cc2)c(=O)c(C#N)c1C,-5,-1,166*,3,-11,59*,91*
COc1ccc(/C=C2\N=C(SC)NC2=O)cc1,14,12,21,-5,-3,.,.
COc1ccc(CCN(Cc2cccs2)S(=O)(=O)c2ccc(-n3cnnn3)cc2)cc1OC,4,-2,41,-3,7,.,.
COC(=O)c1cc(C)nc2c1C(=O)C(=O)C=C2N1CCOCC1,-25,-12,99*,-14,-8,79*,114*
Cc1ccccc1-n1nc(C(=O)O)c(C)c(C#N)c1=O,-5,-13,101*,2,2,50,36*
Cc1ccc2ncnc(Nc3ccc(C)c(C)c3)c2c1,-5,-29,78*,-8,-13,42,12
Cc1c(CCOC(=O)c2cc([N+](=O)[O-])cc([N+](=O)[O-])c2)sc[n+]1CCCCS(=O)(=O)[O-],-11,-4,174*,7,-2,72*,85*
COc1ccc2c(COC(=O)CNS(=O)(=O)c3ccc(C)c(C)c3)cc(=O)oc2c1,.,0,2,-6,-15,.,.
O=[N+]([O-])c1cc(-c2nc(-c3ccncc3)no2)cc([N+](=O)[O-])c1,3,-31,78*,-13,0,72*,63*
CC(NC(=O)COC(=O)c1ccc([N+](=O)[O-])s1)c1ccccc1 (stereo unspecified),-6,-10,81*,-11,-10,24,17*
O=C(CCC(=O)OCC(=O)c1ccc(C(F)(F)F)cc1)OCC(=O)c1ccc(C(F)(F)F)cc1,-7,2,-3,-2,-12,.,.
COc1ccccc1N1CCN(C(c2ccc(C)cc2)c2nnnn2C(C)C)CC1 (stereo unspecified),17,-18,14,-7,-3,.,.
Cc1ccc(NC(=O)c2oc3ccccc3c2C)nc1,-9,14,84*,-1,-12,79*,3
CCOc1ccccc1CNC(=O)CCN1C(=O)COc2ccccc21,7,3,26,-1,0,.,.
N#Cc1cc(NCC2CCCO2)c([N+](=O)[O-])cc1C#N (stereo unspecified),-5,-16,126*,1,-1,51,71*
CC(C)CN(C(=O)c1ccc2c(c1)OCCO2)c1c(N)n(Cc2ccccc2)c(=O)[nH]c1=O,.,-31,12,4,-22,.,.
O=C(NCC1CCCN(C(=O)CN2CCCCC2)C1)c1ccccc1Cl (stereo unspecified),-6,-22,13,-6,4,.,.
CCN1C(=O)/C(=C2/SC(C)=C(C)N2CC)SC1=S,-6,11,96*,-2,-16,84*,7
Cc1cc(O)cc(=O)n1-c1ccc(OC(F)F)cc1,.,.,.,-4,.,.,.
COc1cccc(-c2ncn(CCc3ccccc3OC)c2CC(C)C)c1,.,.,.,-8,.,.,.
CCCCS(=O)(=O)N1C2=NC(C(=O)OCC)=C(C(=O)OCC)C3N(Cc4ccc(Br)cc4)c4ccccc4[C@]23C[C@H]1C(=O)OC (stereo partly specified),.,.,.,-1,.,.,.
SMILES,GPR7 antag,OX1R antag-1,OX1R antag-2,GalR3 antagonist,CHO parental Ca,OX1R HTRF confirm,CHO-K1 HTRF
COCCNC(=O)C(c1ccc(F)cc1)N(Cc1ccccc1)C(=O)CCC(=O)Nc1nccs1 (stereo unspecified),0,16,78*,-8,-13,80*,1
Cc1ccc(NC2CCCN(C(=O)C3CCCCC3)C2)cc1C (stereo unspecified),-12,-36,36,-1,-11,.,.
CCn1c(SCC(=O)NCc2ccc3c(c2)OCO3)nnc1-c1ccco1,-12,-21,24,-8,-6,.,.
O=[N+]([O-])c1ccc2c(c1N1CCCCC1)=NC1(CCCCC1)[N+]=2[O-],-17,-29,77*,3,-8,49,77*
Cc1c(C(=O)NCc2ccc3c(c2)OCCO3)sc(=O)n1Cc1ccc(S(=O)(=O)N(C)C)cc1,.,.,.,-2,.,.,.
CCc1ccc(OCC(=O)Nc2ccncc2)c(Br)c1,-4,28,4,-12,27,.,.
O=C(Nc1cccc(/C=C/c2ccccn2)c1)c1cc(Cl)ccn1,-8,-13,80*,-10,-9,85*,12
COc1ccc(-n2c(SCc3ccc(C#N)cc3)nnc2-c2ccccn2)cc1,-1,-18,18,7,-12,.,.
O=C(C1CCCN(S(=O)(=O)c2cccc3nsnc23)C1)N1CCCCCC1 (stereo unspecified),-15,1,36,0,-14,.,.
CCn1c2ccccc2c2cc(NC(=O)COc3ccccc3OC)ccc21,5,27,101*,-10,-16,79*,21*
CCCOc1cccc(NC(=O)c2cc(C)oc2C)c1,-10,-47,78*,-1,-35,20,13
CN(CCO)c1ccc([N+](=O)[O-])cc1C(=O)O,-13,1,80*,-2,2,21,25*
O=C(Cc1ccccc1)NCC1COc2ccccc2O1 (stereo unspecified),-2,-2,18,-4,8,.,.
OCCCCCN=c1cc(-c2ccccc2)oc2ccc(Cl)cc12,2,-27,82*,-1,-23,54,54*
CCCNC(=O)C(Cc1cccc(C#N)c1)NC(=O)c1cccc([N+](=O)[O-])c1 (stereo unspecified),.,-18,18,-2,-11,.,.
COc1ccc(NC(=O)CCC(=O)N/N=C/c2ccc([N+](=O)[O-])s2)cc1,0,-5,81*,-9,-3,47,45*
Cc1ccc(-c2ccccc2NC(=O)CS(=O)CC(=O)Nc2ccc(C)c(Cl)c2)o1 (stereo unspecified),-13,11,82*,-8,6,43,7
Cc1ccc2nc3c(cc(C(=O)NCCc4ccccc4)c(=N)n3CCN3CCOCC3)c(=O)n2c1,6,-9,97*,.,-20,64*,69*
COc1ccc(Nc2ncnc3c2oc2ccccc23)cc1,-7,-8,83*,1,-9,62*,11
CC(=O)Nc1ccc(NC(=O)C(C)OC(=O)C(C)SCC(=O)Nc2ccc(C)cc2)cc1 (stereo unspecified),.,-1,82*,-2,11,75*,3
CC(NC(=O)c1ccc(N(C)C)c([N+](=O)[O-])c1)c1ccc(-n2ccnc2)cc1 (stereo unspecified),-4,-16,29,0,-18,.,.
Cc1ccnc2nc(C(=O)OCC(=O)N(Cc3ccccc3)C(C)(C)C)nn12,.,-11,3,4,-15,.,.
CCN1CCN(C(=O)c2cc(COc3ccc(C(C)=O)cc3OC)on2)CC1,-12,-30,7,-6,-6,.,.

# Screening data from PubChem BioAssay.
